According to ChEMBL document CHEMBL3286292, “Synthesis and antimicrobial activity of amine linked bis- and tris-heterocycles” (2014):
Activity calls are given as the source filed them. No cut-off for these calls is given here.

Columns and labels:
Assay type in all cases: functional
Klebsiella pneumoniae [1] = experiment: Antibacterial activity against Klebsiella pneumoniae assessed as growth inhibition at 100 ug/well after 24 hrs by agar well diffusion method; conditions: for zone of inhibition at 100 µg/disc: read-out: DIZ
How it was run: (§1)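 Agar well diffusion on […] swabbed with a 24 h broth culture. Samples were dissolved in DMSO and loaded at three per-well amounts into 6 mm wells. Incubation was 37 °C for 24 h, then inhibition zone diameter was read in mm. DMSO served as the negative control. Runs were in duplicate and averaged.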

Bacillus subtilis [2] = experiment: Antibacterial activity against Bacillus subtilis assessed as growth inhibition at 25 ug/well after 24 hrs by agar well diffusion method; conditions: for zone of inhibition at 25 µg/disc: read-out: DIZ; how it was run: as §1
Staphylococcus aureus [3] = experiment: Antibacterial activity against Staphylococcus aureus assessed as growth inhibition at 50 ug/well after 24 hrs by agar well diffusion method; conditions: for zone of inhibition at 50 µg/disc: read-out: DIZ; how it was run: as §1
Klebsiella pneumoniae [4] = experiment: Antibacterial activity against Klebsiella pneumoniae assessed as growth inhibition at 50 ug/well after 24 hrs by agar well diffusion method; conditions: for zone of inhibition at 50 µg/disc: read-out: DIZ; how it was run: as §1
Bacillus subtilis [5] = experiment: Antibacterial activity against Bacillus subtilis assessed as growth inhibition at 100 ug/well after 24 hrs by agar well diffusion method; conditions: for zone of inhibition at 100 µg/disc: read-out: DIZ; how it was run: as §1
Aspergillus niger [6] = experiment: Antifungal activity against Aspergillus niger assessed as inhibition of spore germination at 50 ug/well after 48 hrs by agar well diffusion method; conditions: for zone of inhibition at 50 µg/disc: read-out: DIZ
How it was run: (§2)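 Well diffusion using 6 mm bored wells loaded with DMSO solutions at three per-well amounts, with a DMSO negative control. Plates were held at 28 °C for 48 h, then zone of inhibition diameter was measured in mm. Runs were in duplicate and averaged.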

Pseudomonas aeruginosa [7] = experiment: Antibacterial activity against Pseudomonas aeruginosa assessed as growth inhibition at 100 ug/well after 24 hrs by agar well diffusion method; conditions: for zone of inhibition at 100 µg/disc: read-out: DIZ; how it was run: as §1
Staphylococcus aureus [8] = experiment: Antibacterial activity against Staphylococcus aureus assessed as growth inhibition at 25 ug/well after 24 hrs by agar well diffusion method; conditions: for zone of inhibition at 25 µg/disc: read-out: DIZ; how it was run: as §1
Pseudomonas aeruginosa [9] = experiment: Antibacterial activity against Pseudomonas aeruginosa assessed as growth inhibition at 50 ug/well after 24 hrs by agar well diffusion method; conditions: for zone of inhibition at 50 µg/disc: read-out: DIZ; how it was run: as §1
Klebsiella pneumoniae [10] = experiment: Antibacterial activity against Klebsiella pneumoniae assessed as growth inhibition at 25 ug/well after 24 hrs by agar well diffusion method; conditions: for zone of inhibition at 25 µg/disc: read-out: DIZ; how it was run: as §1
Bacillus subtilis [11] = experiment: Antibacterial activity against Bacillus subtilis assessed as growth inhibition at 50 ug/well after 24 hrs by agar well diffusion method; conditions: for zone of inhibition at 50 µg/disc: read-out: DIZ; how it was run: as §1
Aspergillus niger [12] = experiment: Antifungal activity against Aspergillus niger assessed as inhibition of spore germination at 25 ug/well after 48 hrs by agar well diffusion method; conditions: for zone of inhibition at 25 µg/disc: read-out: DIZ; how it was run: as §2
Staphylococcus aureus [13] = experiment: Antibacterial activity against Staphylococcus aureus assessed as growth inhibition at 100 ug/well after 24 hrs by agar well diffusion method; conditions: for zone of inhibition at 100 µg/disc: read-out: DIZ; how it was run: as §1
Pseudomonas aeruginosa [14] = experiment: Antibacterial activity against Pseudomonas aeruginosa assessed as growth inhibition at 25 ug/well after 24 hrs by agar well diffusion method; conditions: for zone of inhibition at 25 µg/disc: read-out: DIZ; how it was run: as §1

Row | SMILES | growth inhibition (GI) (Bacillus subtilis [2]) | growth inhibition (GI) (Staphylococcus aureus [3]) | growth inhibition (GI) (Pseudomonas aeruginosa [7]) | growth inhibition (GI) (Staphylococcus aureus [8]) | growth inhibition (GI) (Pseudomonas aeruginosa [9]) | growth inhibition (GI) (Klebsiella pneumoniae [10]) | growth inhibition (GI) (Aspergillus niger [12]) | growth inhibition (GI) (Pseudomonas aeruginosa [14]) | zone of inhibition at 100 µg/disc (Klebsiella pneumoniae [1]) [mm] | zone of inhibition at 50 µg/disc (Klebsiella pneumoniae [4]) [mm] | zone of inhibition at 100 µg/disc (Bacillus subtilis [5]) [mm] | zone of inhibition at 50 µg/disc (Aspergillus niger [6]) [mm] | zone of inhibition at 50 µg/disc (Bacillus subtilis [11]) [mm] | zone of inhibition at 100 µg/disc (Staphylococcus aureus [13]) [mm] | zone of inhibition at 25 µg/disc (Bacillus subtilis [2]) [mm] | zone of inhibition at 50 µg/disc (Staphylococcus aureus [3]) [mm] | zone of inhibition at 100 µg/disc (Pseudomonas aeruginosa [7]) [mm] | zone of inhibition at 25 µg/disc (Staphylococcus aureus [8]) [mm] | zone of inhibition at 25 µg/disc (Klebsiella pneumoniae [10]) [mm] | zone of inhibition at 25 µg/disc (Aspergillus niger [12]) [mm] | also measured
1 | NC(=S)N1N=C(Nc2nc(-c3ccccc3)co2)C[C@@H]1c1ccccc1 | inactive | inactive | inactive | inactive | inactive | inactive | inactive | inactive | – | – | – | – | – | – | – | – | – | – | – | – | growth inhibition (GI) (Klebsiella pneumoniae [1]): inactive; growth inhibition (GI) (Klebsiella pneumoniae [4]): inactive; growth inhibition (GI) (Bacillus subtilis [5]): inactive; zone of inhibition (Aspergillus niger [6]): inactive; growth inhibition (GI) (Bacillus subtilis [11]): inactive; growth inhibition (GI) (Staphylococcus aureus [13]): inactive
2 | Cc1ccc(-c2coc(Nc3cc(-c4ccc(C)cc4)n(C(N)=S)n3)n2)cc1 | inactive | inactive | inactive | inactive | inactive | inactive | inactive | inactive | 8 | 7 | 8 | 6 | 7 | 6 | – | – | – | – | – | – | –
3 | NC(=S)N1N=C(Nc2nc(-c3ccc(Cl)cc3)c[nH]2)C[C@@H]1c1ccc(Cl)cc1 | inactive | inactive | inactive | inactive | inactive | inactive | inactive | inactive | 7 | 6 | 6 | – | – | – | – | – | – | – | – | – | zone of inhibition (Aspergillus niger [6]): inactive; growth inhibition (GI) (Bacillus subtilis [11]): inactive; growth inhibition (GI) (Staphylococcus aureus [13]): inactive
4 | NC(=S)n1nc(Nc2nc(-c3ccc(Cl)cc3)cs2)cc1-c1ccc(Cl)cc1 | – | – | – | – | – | – | – | – | 31 | 28 | 26 | 22 | 25 | 29 | 22 | 26 | 18 | 24 | 26 | 20 | zone of inhibition at 50 µg/disc (Pseudomonas aeruginosa [9]): 16 mm; zone of inhibition at 25 µg/disc (Pseudomonas aeruginosa [14]): 14 mm
5 | Cc1ccc(-c2csc(NC3=NN(C(N)=S)[C@@H](c4ccc(C)cc4)C3)n2)cc1 | inactive | inactive | inactive | inactive | inactive | inactive | inactive | inactive | – | – | – | – | – | – | – | – | – | – | – | – | growth inhibition (GI) (Klebsiella pneumoniae [1]): inactive; growth inhibition (GI) (Klebsiella pneumoniae [4]): inactive; growth inhibition (GI) (Bacillus subtilis [5]): inactive; zone of inhibition (Aspergillus niger [6]): inactive; growth inhibition (GI) (Bacillus subtilis [11]): inactive; growth inhibition (GI) (Staphylococcus aureus [13]): inactive
6 | Cc1ccc(-c2c[nH]c(Nc3cc(-c4ccc(C)cc4)n(-c4nc(-c5ccc(C)cc5)cs4)n3)n2)cc1 | – | – | – | – | – | – | – | – | 17 | 14 | 16 | 17 | 13 | 17 | 12 | 14 | 10 | 12 | 13 | 16 | zone of inhibition at 50 µg/disc (Pseudomonas aeruginosa [9]): 7 mm; zone of inhibition at 25 µg/disc (Pseudomonas aeruginosa [14]): 6 mm
7 | NC(=S)n1nc(Nc2nc(-c3ccccc3)co2)cc1-c1ccccc1 | – | – | inactive | – | inactive | – | – | inactive | 12 | 9 | 11 | 9 | 9 | 10 | 7 | 8 | – | 6 | 7 | 8 | –
8 | NC(=S)n1nc(Nc2nc(-c3ccc(Cl)cc3)c[nH]2)cc1-c1ccc(Cl)cc1 | – | – | – | – | – | – | – | – | 26 | 22 | 23 | 24 | 21 | 25 | 19 | 23 | 15 | 21 | 20 | 22 | zone of inhibition at 50 µg/disc (Pseudomonas aeruginosa [9]): 13 mm; zone of inhibition at 25 µg/disc (Pseudomonas aeruginosa [14]): 11 mm
9 | Cc1ccc(-c2coc(NC3=NN(C(N)=S)[C@@H](c4ccc(C)cc4)C3)n2)cc1 | inactive | inactive | inactive | inactive | inactive | inactive | inactive | inactive | – | – | – | – | – | – | – | – | – | – | – | – | growth inhibition (GI) (Klebsiella pneumoniae [1]): inactive; growth inhibition (GI) (Klebsiella pneumoniae [4]): inactive; growth inhibition (GI) (Bacillus subtilis [5]): inactive; zone of inhibition (Aspergillus niger [6]): inactive; growth inhibition (GI) (Bacillus subtilis [11]): inactive; growth inhibition (GI) (Staphylococcus aureus [13]): inactive
10 | NC(=S)n1nc(Nc2nc(-c3ccccc3)c[nH]2)cc1-c1ccccc1 | – | – | – | – | – | – | – | – | 24 | 20 | 22 | 20 | 20 | 23 | 18 | 20 | 14 | 18 | 19 | 19 | zone of inhibition at 50 µg/disc (Pseudomonas aeruginosa [9]): 12 mm; zone of inhibition at 25 µg/disc (Pseudomonas aeruginosa [14]): 10 mm
11 | Cc1ccc(-c2csc(Nc3cc(-c4ccc(C)cc4)n(C(N)=S)n3)n2)cc1 | – | – | – | – | – | – | – | inactive | 16 | 13 | 14 | 13 | 12 | 15 | 10 | 13 | 8 | 11 | 11 | 12 | zone of inhibition at 50 µg/disc (Pseudomonas aeruginosa [9]): 6 mm
